Laboratory results from ChEMBL document CHEMBL1146666, “N-[1-Aryl-2-(1-imidazolo)ethyl]-guanidine derivatives as potent inhibitors of the bovine mitochondrial F1F0 ATP hydrolase” (Bioorg Med Chem Lett, 2004).

Key:
[1] = molecular target: T1, Mitochondrial complex V; ATP synthase (Bos taurus, UniProt P00829+P05630+P05631+P05632); test: Inhibitory activity against bovine mitochondrial F1F0 ATP hydrolase; format: protein-complex assay
[2] = molecular target: T1, Mitochondrial complex V; ATP synthase; test: Inhibitory activity against bovine mitochondrial F1F0-ATP synthase; format: protein-complex assay
Summary of the method: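 Synthase direction read as the rise in A340 in a hexokinase:glucose-6-phosphate dehydrogenase coupled assay.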

T1 sequence (P05632 whole entry): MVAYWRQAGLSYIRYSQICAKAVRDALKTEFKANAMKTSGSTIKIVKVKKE
T1 sequence (P00829 whole entry): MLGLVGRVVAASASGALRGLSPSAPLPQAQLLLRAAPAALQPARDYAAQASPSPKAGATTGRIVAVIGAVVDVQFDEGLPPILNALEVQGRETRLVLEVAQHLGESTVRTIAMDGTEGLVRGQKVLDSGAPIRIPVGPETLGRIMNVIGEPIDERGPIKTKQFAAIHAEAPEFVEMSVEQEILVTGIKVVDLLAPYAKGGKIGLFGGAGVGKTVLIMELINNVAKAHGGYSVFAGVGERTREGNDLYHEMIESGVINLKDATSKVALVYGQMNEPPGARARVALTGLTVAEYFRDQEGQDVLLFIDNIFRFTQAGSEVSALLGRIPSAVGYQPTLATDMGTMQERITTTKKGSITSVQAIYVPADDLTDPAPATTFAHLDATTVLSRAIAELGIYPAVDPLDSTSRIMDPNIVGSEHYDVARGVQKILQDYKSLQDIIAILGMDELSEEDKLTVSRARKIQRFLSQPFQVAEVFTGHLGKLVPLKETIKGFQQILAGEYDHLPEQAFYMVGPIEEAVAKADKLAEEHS
T1 sequence (P05631 whole entry): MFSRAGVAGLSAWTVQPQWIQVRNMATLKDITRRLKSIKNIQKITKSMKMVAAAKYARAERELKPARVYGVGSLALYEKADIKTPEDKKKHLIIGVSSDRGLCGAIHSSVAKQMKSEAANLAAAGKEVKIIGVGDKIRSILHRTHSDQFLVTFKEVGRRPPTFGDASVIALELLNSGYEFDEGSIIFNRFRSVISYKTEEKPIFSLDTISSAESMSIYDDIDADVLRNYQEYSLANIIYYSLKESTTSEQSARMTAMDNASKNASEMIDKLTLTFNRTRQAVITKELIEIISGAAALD
T1 sequence (P05630 whole entry): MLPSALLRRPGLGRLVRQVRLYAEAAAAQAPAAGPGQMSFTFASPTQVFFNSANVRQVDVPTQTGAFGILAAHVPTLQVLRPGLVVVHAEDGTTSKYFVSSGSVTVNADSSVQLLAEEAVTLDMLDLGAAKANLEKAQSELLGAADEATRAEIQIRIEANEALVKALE

Compound	IC50 [1] [µM]	IC50 [2] [µM]
Cc1ccc(C(Cn2ccnc2)OC(=S)Nc2ccc(Cl)cc2)c(C)c1 (configuration not stated)	31.4	> 100
S=C(Nc1ccc(Cl)cc1Cl)OC(Cn1ccnc1)c1ccc(Cl)cc1Cl (configuration not stated)	0.03	> 100
N#CN/C(=N\C(Cn1ccnc1)c1ccc(Cl)cc1Cl)Nc1cccc(Cl)c1Cl (configuration not stated)	2.49	> 100
O=C(Nc1ccc(Cl)cc1Cl)OC(Cn1ccnc1)c1ccc(Cl)cc1Cl (configuration not stated)	6.77	> 100
N#CN/C(=N/c1ccc(Cl)cc1Cl)NC(Cn1ccnc1)c1ccc(Cl)cc1Cl (configuration not stated)	0.6	> 100
CCC(=O)C(Nc1ccc(Cl)cc1)NC(Cn1ccnc1)c1ccc(Cl)cc1Cl (configuration not stated)	2.27	> 100
Cc1ccc(NC(=S)OC(Cn2ccnc2)c2ccc(Cl)cc2Cl)c(C)c1 (configuration not stated)	0.23	> 100
O=C(c1ccc(Cl)cc1)C(Nc1ccc(Cl)cc1)NC(Cn1ccnc1)c1ccc(Cl)cc1Cl (configuration not stated)	0.082	> 100
N#CN/C(=N\C(Cn1ccnc1)c1cc(C(F)(F)F)ccc1C(F)(F)F)Nc1ccc(Cl)cc1Cl (configuration not stated)	0.71	> 100
N#CN/C(=N/c1cccc(Cl)c1)NC(Cn1ccnc1)c1ccc(Cl)cc1Cl (configuration not stated)	9.17	> 100
Cc1ccc(NC(=S)OC(Cn2ccnc2)c2ccc(Cl)cc2Cl)cc1 (configuration not stated)	0.66	> 100
N#Cc1ccc(C(=O)C(Nc2ccc(Cl)cc2)NC(Cn2ccnc2)c2ccc(Cl)cc2Cl)cc1 (configuration not stated)	0.28	> 100
N#CN/C(=N\C(Cn1ccnc1)c1ccc(Cl)cc1Cl)Nc1ccc(Cl)cc1 (configuration not stated)	8.8	> 100
S=C(Nc1ccc(Cl)cc1Cl)NC(Cn1ccnc1)c1ccc(Cl)cc1Cl (configuration not stated)	2.41	> 100
S=C(Nc1ccccc1)OC(Cn1ccnc1)c1ccc(Cl)cc1Cl (configuration not stated)	3.6	> 100
S=C(Nc1ccc(Cl)cc1)OC(Cn1ccnc1)c1ccc(Cl)cc1Cl (configuration not stated)	0.43	> 100
N#CN=C(Nc1ccccc1Cl)NC(Cn1ccnc1)c1ccc(Cl)cc1Cl (configuration not stated)	2.23	> 100
N#Cc1cccc(C(=O)C(Nc2ccc(Cl)cc2)NC(Cn2ccnc2)c2ccc(Cl)cc2Cl)c1 (stereo in doubt; 19a)	0.033	
N#Cc1cccc(C(=O)C(Nc2ccc(Cl)cc2)NC(Cn2ccnc2)c2ccc(Cl)cc2Cl)c1 (stereo in doubt; form 1)	> 100	> 100
